Screening results from PubChem.
Hits are enriched below; roughly 2% of the tested compounds scored in any of these assays.
TRPN1 ag: zebrafish TRPN1 channel agonists, primary screen, cell-based, HEK293, calcium fluorescence; transient receptor potential cation channel N1 (TRPN1/NompC), Danio rerio; activation, % at 3 µM; HEK293 zebrafish TRPN1-YFP, Fluo-8 calcium fluorescence; 100% = response to 87 µM carbachol; 0.18% of 220,000 active;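 active means activation above its plate's cutoff, the mean activation of test wells on that plate plus 3 SD, cut at about 19% in these data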;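 further: 0% = DMSO alone and 100% = 87 µM carbachol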
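Material – zebrafish TRPN1-YFP in HEK293 cells · Doses – 3 µM single point · Schedule – dye 1 h 37 °C plus 30 min RT · Signal – Fluo-8 calcium fluorescence, excitation 470-495 nm, emission 515-575 nm · Read-out – % activation versus carbachol response · Control set – carbachol high, DMSO low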
CRFBP-R2 block: antagonists of CRF-BP/CRF-R2 complex, primary screen, cell-based, HEK293, calcium dye fluorescence, uHTS. CRF-induced calcium fluorescence. inhibition, % at 11.8 µM. 0.59% of 350,000 active. AID 588475, 2011;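 active means inhibition of the ligand-induced calcium signal above about 50% at the single tested concentration, limit read from the data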
CRFR2-BP ag: agonists of CRF-BP/CRF-R2 complex, primary screen, cell-based, HEK293, calcium dye fluorescence, uHTS. activation, % at 13.2 µM. AID 588473, 2011. CRF-binding protein / CRF receptor 2 complex (human). calcium dye fluorescence (FLIPR); percent of saturating CRF peptide response. 0.46% of 350,000 active;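 active means activation of at least 50%, plus an integration ratio under a set limit after plate pattern correction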;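 further: plate controls were neutral control wells without compound for no effect and CRF at EC100 for full effect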
GPR7 antagonist: GPR7 receptor antagonists, primary screen, cell-based, fluorescence, single concentration; 1.1% of 290,000 active; GPR7-expressing cells, fluorescence antagonist assay; Neuropeptides B/W receptor type 1 (Homo sapiens), P48145; inhibition, % at 4.4 µM; in the data active means inhibition above about 16%, passing the limit was not always enough;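 further: cells stimulated with the agonist NPW; 0% = agonist with vehicle and 100% = vehicle without agonist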
Target sequence (P48145 whole entry, looked up): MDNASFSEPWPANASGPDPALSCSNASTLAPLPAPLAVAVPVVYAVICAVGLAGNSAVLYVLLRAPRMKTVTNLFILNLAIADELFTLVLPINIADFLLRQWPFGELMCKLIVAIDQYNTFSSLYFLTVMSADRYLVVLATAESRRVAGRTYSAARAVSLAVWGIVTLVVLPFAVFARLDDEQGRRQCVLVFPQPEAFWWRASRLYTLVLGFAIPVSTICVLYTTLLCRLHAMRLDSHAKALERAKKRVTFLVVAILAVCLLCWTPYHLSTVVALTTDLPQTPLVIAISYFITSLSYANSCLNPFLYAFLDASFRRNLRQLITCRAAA
TRPML3 agonist: human TRPML3 channel agonists, primary screen, cell-based, HEK293 TRPML3-YFP, Fluo-8 calcium fluorescence, 3 µM. Mucolipin-3 (Homo sapiens), Q8TDD5. 100% = the carbachol control signal. 0.29% of 220,000 active. activation, % at 3 µM;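 active means activation above its plate's cutoff, the mean activation of the plate's test wells plus 3 SD, cut at about 12% in these data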;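 further: 0% = DMSO only wells and 100% = carbachol wells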
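Test system: TRPML3-YFP stable HEK293 cells. Doses: single point at 3 µM. Incubation: dye loading 1 h 37 °C then 30 min ambient, 125 s read. Signal: Fluo-8 calcium dye fluorescence, ex 470-495, em 515-575 nm. Measure: percent activation from peak-to-basal fluorescence ratio, scaled between DMSO and carbachol.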
GPR7 antag cf: GPR7 receptor antagonists, confirmation, cell-based, fluorescence, single concentration. inhibition, % at 4.4 µM. shares compounds with GPR7 antagonist. 52% of 2,400 active. GPR7-expressing cells, calcium fluorescence antagonist mode; in the data active means inhibition above about 24%;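 further: stimulated with the GPR7 agonist NPW; 0% = agonist plus vehicle and 100% = vehicle alone without agonist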
MCHR1 antagonist: MCHR1 antagonists in cells, counter-screen for GPR7 antagonist project, cell-based, fluorescence, human; shares compounds with GPR7 antagonist; MCHR1-expressing cells, fluorescence antagonist assay; inhibition, % at 4.4 µM; 62% of 2,400 active; AID 2148, 2009; in the data active means inhibition above about 22%;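 further: 0% = vehicle with agonist and 100% = vehicle without agonist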
Starred values were filed as active, the others as inactive; nt = not tested or not shown.

SMILES	TRPN1 ag	CRFBP-R2 block	CRFR2-BP ag	GPR7 antagonist	TRPML3 agonist	GPR7 antag cf	MCHR1 antagonist
O=C1CCC(C(=O)N(Cc2ccco2)C2(C(=O)NC3CCCC3)CCCCC2)N1 (configuration not stated)	-1	-13	0	28*	1	22	17
O=C(O)c1cc(-c2ccc(-c3ccc(F)cc3)o2)nc2ccccc12	nt	-5	0	-7	nt	nt	nt
O=C(NC12CC3CC(CC(C3)C1)C2)OCCNC1CCCCC1	0	-11	-1	26*	1	-3	-9
CN(C)CCCNC(=O)c1ccc(-c2nc(-c3ccc(Cl)cc3)cs2)cc1	-1	38	-1	41*	1	91*	92*
COc1ccc(Cl)cc1N(C(=O)c1ccco1)C(C(=O)NC1CCCC1)c1ccco1 (configuration not stated)	nt	-2	0	29*	nt	28*	22*
CC(C)c1ccc(NC(=O)CN2CCN(C(=O)C3CCCO3)CC2)cc1 (configuration not stated)	nt	-19	0	-17	nt	nt	nt
COc1ccc(CN(C)C(=O)c2[nH]c(C)c(C(C)=O)c2C)c(OC)c1OC	nt	10	-1	21*	nt	-8	11
COCCOC(=O)c1[nH]c2c(c1C)C(=O)CC(c1ccco1)C2 (configuration not stated)	-1	2	1	24*	-1	14	36*
CC(C)OC(=O)N(C)C[C@@H]1OCc2cnnn2CCCC(=O)N([C@H](C)CO)C[C@H]1C	nt	9	-1	nt	nt	nt	nt
COc1ccc(C(=O)Nc2nc(C)cs2)cc1S(=O)(=O)N1CCOCC1	nt	1	0	nt	nt	nt	nt
CCc1ccc(CN(Cc2cccnc2)C(=O)/C=C/c2ccc(OC)cc2)cc1	nt	0	5	39*	nt	32*	49*
CC(=O)Nc1ccc(C=NNc2ccc([N+](=O)[O-])cn2)cc1	nt	-10	-1	nt	nt	nt	nt
COc1ccc(NC(=O)CNCc2ccc(Cl)cc2)cc1S(=O)(=O)N1CCOCC1	nt	3	0	nt	nt	nt	nt
CCN(C(=O)COC(=O)[C@H](C)N=C1NS(=O)(=O)c2ccccc21)C1CCS(=O)(=O)C1 (some centres not stated)	nt	8	-2	nt	nt	nt	nt
Cc1ccc(S(=O)(=O)CCC(=O)OCc2nnc(-c3ccc([N+](=O)[O-])cc3)o2)cc1	nt	-3	0	nt	nt	nt	nt
CC(c1ccco1)N(C(=O)c1ccccc1NS(=O)(=O)c1ccc(Cl)c([N+](=O)[O-])c1)c1ccccn1 (configuration not stated)	9	52*	15	24*	4	12	31*
COC(=O)c1ccc(COc2cccc3c2CCN(Cc2cccc(C)c2)C3=O)o1	3	23	-2	22*	2	43*	70*
Cc1nc(-c2ccc(S(=O)(=O)N3CCOCC3)cc2)cs1	nt	19	0	27*	nt	-7	16
COc1ccc(C)cc1NC(=O)c1ccc(N(C)S(C)(=O)=O)cc1	1	17	1	31*	0	7	16
O=C(NCC(=O)N1CCN(c2ccccc2O)CC1)c1cccs1	nt	27	1	nt	nt	nt	nt
COc1ccc(N(C)C(=O)c2ccc3nc(-c4ccccc4)c(-c4ccccc4)nc3c2)cc1	1	-3	3	-20	0	nt	nt
O=C(c1ccccc1)N(Cc1ccccc1)Cc1ccccc1	nt	12	1	-4	nt	nt	nt
COc1ccc(CCNC(=O)COC(=O)C23CC4CC(CC(Br)(C4)C2)C3)cc1	-1	-6	13	-9	0	nt	nt
CCCCn1c(SCC(=O)N2CCCCC2C)nc2cc(S(N)(=O)=O)ccc21 (configuration not stated)	0	-4	-3	36*	0	-20	8
Cn1c(=O)oc2cc(S(=O)(=O)N3CCN(c4ccccn4)CC3)ccc21	1	21	-4	26*	1	-3	-4
SMILES	TRPN1 ag	CRFBP-R2 block	CRFR2-BP ag	GPR7 antagonist	TRPML3 agonist	GPR7 antag cf	MCHR1 antagonist
CCOC(=O)/C(C)=C1\NC(C)(C)Cc2ccccc21	3	9	0	24*	0	14	8
Cc1ccc(S(=O)(=O)Nc2ccccc2C=Nc2cccc(C)c2C)cc1	-1	29	0	-5	0	nt	nt
COc1ccc(OC)c2sc(N(CCN(C)C)C(=O)/C=C/c3cccs3)nc12	nt	10	-1	31*	nt	13	19
C/C(=C\c1ccc(N)cc1)c1nc2ccccc2[nH]1	nt	15	-4	-2	nt	nt	nt
CN(C)CCCNC(=O)C(=O)NCC(c1cccs1)S(=O)(=O)c1ccc(F)cc1 (configuration not stated)	nt	-15	5	nt	nt	nt	nt
O=[N+]([O-])c1ccc(NC(=S)NCCc2ccc(Cl)cc2)cc1	17	28	7	49*	11	65*	70*
Cc1cc(C(=O)Nc2cccc3c2O[C@H](CN(C)CC2CC2)[C@@H](C)CN([C@H](C)CO)C3=O)n(C)n1	nt	-2	0	nt	nt	nt	nt
Cc1cccc(N(CC(=O)Nc2ccccc2F)S(C)(=O)=O)c1	-1	1	0	27*	1	10	4
N#Cc1ccccc1COC(=O)c1cccc(S(=O)(=O)N2CCCC2)c1	nt	-6	-1	nt	nt	nt	nt
COc1ccc(CC2(CO)CCN(Cc3nc(C(C)C)cs3)CC2)cc1	6	-1	3	25*	3	8	40*
CCC1CCCCN1C(=O)CSc1n[nH]c(N)n1 (configuration not stated)	nt	5	-1	nt	nt	nt	nt
COc1ccc(-c2c[n+]3c(n2-c2ccc(C)cc2)CCCCC3)cc1	1	3	3	25*	1	47*	38*
O/N=C/c1ccccc1OCc1ccc(Cl)cc1	-2	0	-1	27*	-1	7	12
